Experimental data gathered from unrelated publications.
Protocols differ between the studies behind these lines.
OPRK1: Kappa-type opioid receptor (OPRK1, Cavia porcellus, UniProt P41144)
HRH2: Histamine H2 receptor (HRH2, Homo sapiens, UniProt P25021)
GLP2R: Glucagon-like peptide 2 receptor (GLP2R, Homo sapiens, UniProt O95838)
ADRA1A: Alpha-1A adrenergic receptor (ADRA1A, Homo sapiens, UniProt P35348)

SMILES	target	read-out	action	method	notes	quantity	result
Cc1cccc(C)c1C[C@H](NC(=O)[C@@H](CCCNC(=N)N)NC(=O)[C@@H](N)Cc1c(C)cc(O)cc1C)C(=O)N[C@@H](CCCCN)C(N)=O	OPRK1	ligand displacement		radioligand	cell membranes	Ki	4.7 nM
C[C@H]1CC[C@@]2(OC1)O[C@H]1C[C@H]3[C@@H]4CC[C@@H]5C[C@@H](O[C@@H]6O[C@H](CO)[C@H](O)[C@H](O)[C@H]6O[C@@H]6O[C@H](CO)[C@@H](O)[C@H](O)[C@H]6O)CC[C@]5(C)[C@H]4CC[C@]3(C)[C@H]1[C@@H]2C	Angiotensin-converting enzyme 2 (ACE2, Homo sapiens, UniProt Q9BYF1)	binding				Kd	61700 nM
OC(c1ccc(F)cc1)C(F)(F)CCN1CCC(O)(c2ccc(Cl)cc2)CC1 (racemic)	HRH2	cell-free assay		radioligand		Ki	4830 nM
CNc1nc2cc(OCCCCN3CCN(c4cccc(Cl)c4Cl)CC3)ccc2s1	HRH2	ligand displacement		radioligand		Ki	310 nM
Cc1cc(O)cc(C)c1C[C@H](C)C(=O)N[C@@H]1CCCCC[C@@H](C(N)=O)NC(=O)[C@H](Cc2ccccc2)NC(=O)[C@H](Cc2ccccc2)NC1=O	OPRK1	ligand displacement		radioligand	cell membranes	Ki	302 nM
N=C(N)NCCC[C@H]1NC(=O)[C@H](Cc2ccc(O)cc2)NC(=O)[C@H](CCCCN)NC(=O)[C@H](Cc2ccccc2)NC1=O	OPRK1	ligand displacement		radioligand	cell membranes	Ki	67.4 nM
CC[C@H](C)[C@H](NC(=O)[C@H](CO)NC(=O)[C@H](CC(=O)O)NC(=O)[C@H](CC(C)C)NC(=O)[C@@H](NC(=O)[C@H](CCCCN)NC(=O)[C@H](CC(N)=O)NC(=O)[C@@H](NC(=O)[C@H](CC(=O)O)NC(=O)[C@H](CO)NC(=O)[C@@H](NC(=O)[C@H](Cc1ccccc1)NC(=O)[C@H](CO)NC(=O)CNC(=O)[C@H](CC(=O)O)NC(=O)[C@@H](NC(=O)[C@@H](N)Cc1c[nH]cn1)C(C)C)[C@@H](C)O)C(C)C)C(C)C)C(=O)N[C@@H](C)C(=O)N[C@@H](C)C(=O)N[C@@H](CCCCN)C(=O)N[C@@H](CCC(=O)O)C(=O)N[C@@H](Cc1ccc(O)cc1)C(=O)N[C@@H](CC(C)C)C(=O)N[C@@H](CCC(N)=O)C(=O)N[C@@H](Cc1c[nH]c2ccccc12)C(=O)N[C@H](C(=O)N[C@@H](CCSC)C(=O)N[C@@H](CC(N)=O)C(=O)N[C@@H](CO)C(=O)N[C@@H](CCCCN)C(=O)N[C@@H](C)C(=O)N[C@@H](CO)C(=O)NCC(=O)O)C(C)C	GLP2R	reporter gene	agonist	luciferase		EC50	> 1000 nM
CC[C@H](C)[C@H](NC(=O)[C@H](CCCNC(=N)N)NC(=O)[C@H](CC(C)C)NC(=O)[C@@H](N)Cc1ccccc1)C(=O)N[C@@H](CCCNC(=N)N)C(=O)N1CCC[C@H]1C(=O)N[C@@H](CCCCN)C(=O)O	ADRA1A	cell-free assay		radioligand		Ki	> 10000 nM
CCCC[C@@H](NC(=O)[C@@H](N)Cc1ccc(O)cc1)C(=O)NCC(=O)N[C@@H](Cc1ccc(F)cc1)C(=O)N(C)CCC[C@@]1(c2ccc(F)cc2)OCc2cc(C#N)ccc21	ADRA1A	ligand displacement		radioligand		Ki	6600 nM
CC[C@H](C)[C@H](NC(=O)[C@H](CC(C)C)NC(=O)[C@H](Cc1c[nH]c2ccccc12)NC(=O)[C@H](CCCCN)NC(=O)[C@H](CC(C)C)NC(=O)[C@H](Cc1ccccc1)NC(=O)[C@H](CCC(=O)O)NC(=O)[C@H](CCC(N)=O)NC(=O)[C@@H](NC(=O)[C@H](C)NC(=O)[C@H](CC(C)C)NC(=O)[C@H](CC(=O)O)NC(=O)[C@H](CC(=O)O)NC(=O)[C@H](CC(C)C)NC(=O)[C@H](CC(C)C)NC(=O)[C@H](CCCCN)NC(=O)[C@H](CC(N)=O)NC(=O)[C@H](Cc1ccc(O)cc1)NC(=O)[C@H](CC(=O)O)NC(=O)[C@H](CO)NC(=O)[C@@H](NC(=O)[C@H](Cc1ccccc1)NC(=O)[C@@H](NC(=O)CNC(=O)[C@H](CC(=O)O)NC(=O)[C@H](C)NC(=O)[C@@H](N)Cc1c[nH]cn1)[C@@H](C)O)[C@@H](C)O)[C@@H](C)O)C(=O)N[C@@H](CC(N)=O)C(=O)N[C@@H](CCC(N)=O)C(=O)N[C@@H](CCCCN)C(=O)N[C@H](C(=O)N[C@H](C(=O)N[C@@H](CCC(N)=O)C(=O)O)[C@@H](C)O)C(C)C	GLP2R	reporter gene	agonist	luciferase		EC50	1.41 nM
C[C@@H](NC(=O)[C@@H](N)Cc1ccc(O)cc1)C(=O)NCC(=O)N[C@@H](Cc1ccccc1)C(=O)N(C)CCC[C@@]1(c2ccc(F)cc2)OCc2cc(C#N)ccc21	ADRA1A	ligand displacement		radioligand		Ki	6800 nM
Cc1cc(C)c(C[C@H](NC(=O)[C@@H](CCCNC(=N)N)NC(=O)[C@@H](N)Cc2c(C)cc(O)cc2C)C(=O)N[C@@H](CCCCN)C(N)=O)c(C)c1	OPRK1	ligand displacement		radioligand	cell membranes	Ki	48 nM
Cc1cc(O)cc(C)c1C[C@H](C)C(=O)N[C@@H]1C/C=C/CC[C@@H](C(N)=O)NC(=O)[C@H](Cc2ccccc2)NC(=O)[C@H](Cc2ccccc2)NC1=O	OPRK1	ligand displacement		radioligand	cell membranes	Ki	635 nM
